Rows were chosen to be rich in hits. Some 1.8% of all compounds tested hit in one or more screens of this group.
CHRM4 agonist: CHRM4 agonism in calcium assay | CHO-K1 hM4/Gqi5, Fluo-8 calcium fluorescence; vehicle 0%, full acetylcholine response 100% | activation, % at 3 µM | 360,000 tested, 0.14% active;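 active = activation above the run mean over all test wells plus 3 SD, cut at about 32% in these data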;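 note: peak over basal fluorescence ratio per well then scaled between controls; 0% = DMSO wells and 100% = acetylcholine at EC100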
Target sequence (P08173 whole entry, looked up): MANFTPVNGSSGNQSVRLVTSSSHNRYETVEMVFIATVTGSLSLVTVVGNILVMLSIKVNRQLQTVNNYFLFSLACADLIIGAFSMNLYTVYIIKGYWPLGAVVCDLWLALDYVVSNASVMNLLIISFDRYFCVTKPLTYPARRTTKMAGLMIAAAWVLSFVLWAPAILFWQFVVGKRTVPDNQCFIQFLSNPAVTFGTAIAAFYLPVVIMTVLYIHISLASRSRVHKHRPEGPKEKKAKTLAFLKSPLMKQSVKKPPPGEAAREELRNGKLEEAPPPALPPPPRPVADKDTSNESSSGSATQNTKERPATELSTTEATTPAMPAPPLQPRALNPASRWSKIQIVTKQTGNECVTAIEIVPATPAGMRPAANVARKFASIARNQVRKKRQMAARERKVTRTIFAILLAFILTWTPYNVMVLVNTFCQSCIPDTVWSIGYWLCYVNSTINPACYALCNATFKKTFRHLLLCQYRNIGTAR
M5 antag: CHRM5 antagonism in calcium assay; P08912; inhibition, % at 3 µM; 360,000 tested, 0.59% active; CHO-hM5 cells, Fluo-8 calcium fluorescence, ACh EC80;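 active = inhibition above a per-plate cutoff, the mean of that plate's test compounds plus 3 SD, cut at about 27% in these data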;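 note: 0% = acetylcholine EC80 with DMSO and 100% = DMSO without agonist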
CHRM4 PAM: potentiates acetylcholine response at human M4 receptor. P08173. CHO-K1 hM4/Gqi5, Fluo-8 calcium fluorescence, ACh EC20; 0% = ACh EC20, 100% = maximal ACh. activation, % at 3 µM. 360,000 tested, 0.4% active. AID 624126;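 active = activation above its plate's cutoff, the mean activation of sample wells plus 3 SD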
M4 antag: antagonists of human muscarinic M4 receptor (CHRM4) | P08173 | CHO-hM4 cells, ACh EC80, Fluo-8 calcium fluorescence | AID 624125 | 360,000 tested, 0.73% active | inhibition, % at 3 µM;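 active = inhibition above its plate's cutoff, the mean inhibition of sample wells plus 3 SD, cut at about 27% in these data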;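 note: 0% = acetylcholine EC80 with DMSO and 100% = DMSO without agonist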
CHRM5 agonist: agonists of human muscarinic M5 receptor (CHRM5). CHO-K1 hM5 cells, Fluo-8 calcium fluorescence; 0% DMSO wells, 100% maximal acetylcholine response. P08912. 360,000 tested, 0.19% active. AID 624037. activation, % at 3 µM;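 active = activation above the run's mean over test compounds plus 3 SD, cut at about 23% in these data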;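 note: signal is peak over basal fluorescence ratio across the kinetic read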
M5 PAM: positive allosteric modulators of human muscarinic M5 receptor. P08912. AID 624038. CHO-K1 hM5, Fluo-8 calcium, ACh EC20 PAM; 0% = ACh EC20, 100% = ACh EC100. activation, % at 3 µM. 360,000 tested, 0.3% active;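 active = activation above the run cutoff, the mean activation of all test compounds plus 3 SD, cut at about 18% in these data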
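Assay system: CHO-K1 hM5 cells / Incubation: Fluo-8 loading 80 min at 37 °C plus 30 min room temperature / Technique: Fluo-8 calcium dye fluorescence, kinetic read / Repeats: single replicate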
The depositor's hits bear a star.

SMILES	CHRM4 agonist	M5 antag	CHRM4 PAM	M4 antag	CHRM5 agonist	M5 PAM
CSc1nc2nc(Cl)c(Cl)nc2[nH]1	1	1	0	2	2	-2
CCCC(=O)N1CCC1(C)C(=O)Nc1ccc2c(c1)OCCO2 (stereo not given)	1	-3	3	-13	0	6
Cc1cccc(N2CCN(C(=O)Cn3nc(C)n4cccc4c3=O)CC2C)c1 (stereo not given)	12	7	-4	-2	4	-8
CN(C)CCN(C(=O)c1ccc(C(=O)c2ccccc2)cc1)c1nc2cc3c(cc2s1)OCCO3	1	7	3	-9	-6	0
COc1cccc(NC(=O)C2C3C=CC(O3)C2C(=O)NCc2cccnc2)c1 (stereo not given)	0	6	37*	2	0	3
NS(=O)(=O)c1ccc(NS(=O)(=O)c2ccc(NC(=O)c3ccc(-c4ccccc4)cc3)cc2)cc1	2	1	0	-2	27*	-4
CCCCNC(=O)C[C@@H]1C[C@@]2(C(=O)OCC)CCCC=C2N(Cc2ccco2)C1=O	0	8	1	8	1	0
C[C@@H](NC(=O)Cn1cnc2c(OCc3ccccc3)ncnc21)c1cccc2ccccc12	14	-4	56*	57*	6	3
COC(=O)C[C@H]1C=C[C@H](NC(=O)c2ccccn2)[C@@H](CO)O1	0	6	10	-10	2	0
O=C(CSc1nnc2c(n1)[nH]c1ccccc12)OCc1ccccc1	1	1	4	-6	1	2
CCCOc1ccccc1NC(=O)/C=C/c1ccc(OC)c(S(=O)(=O)N2CCOCC2)c1	8	15	-5	8	0	-10
Cc1ccc(C2N3CC4([N+](=O)[O-])CN2CC([N+](=O)[O-])(C3)C4(C)C)cc1 (stereo not given)	1	15	3	-12	-1	-6
CC(C)C(=O)Nc1cc2c3c(c1)CCC(=O)N3CCC2	1	6	2	-4	-3	1
CNC(=S)NC1CC2CCCC(C1)N2Cc1ccc(C)cc1 (stereo not given)	0	4	-6	2	-8	28*
CCOC(=O)c1oc2ccccc2c1COC(=O)CNC(=O)c1ccc(C)cc1	2	1	-1	-10	-2	1
NCCCn1c(C(=O)c2cc(Cl)c(N)c(Cl)c2)c2ccc(C(F)(F)F)cc2[n+]1[O-]	7	-7	7	-8	7	19*
O=C(CC[C@H]1O[C@@H](n2cnc3c(NC(=O)c4ccccc4)ncnc32)[C@H](O)[C@@H]1O)NCc1ccco1	1	7	-4	6	1	2
CCCCN(C(=O)C1CCCC1)c1c(N)n(CC(C)C)c(=O)[nH]c1=O	1	-10	27*	-20	4	6
CCOc1ccc(CCNC(=O)CCCn2c(=O)c3cccn3c3cccnc32)cc1OCC	1	-8	1	-4	-2	-2
Cc1ccc(C(=O)N[C@H](C(=O)NC2CCCCCCC2)C(C)C)cc1	1	17	-2	3	-3	-4
COc1ccc(CC(=O)NC(=S)Nc2cccc(C)c2)cc1	29	6	-20	5	30*	5
Cc1nnc(SCC(=O)Nc2cccc(S(=O)(=O)N(C)c3ccccc3)c2)s1	13	31*	-8	25	8	-18
Cc1ccc(-c2cc(C(=O)Nc3cc(C)ccc3O)no2)cc1	1	11	8	-3	0	-1
CCS(=O)(=O)N1CCC(NC(=O)C(Cc2cccc(OC)c2OC)NC(C)=O)CC1 (stereo not given)	1	-13	18*	-18	6	3
Cc1cccc(C)c1NC(=O)CN1CCN(C(=O)CN2C(=O)NC3(CCCCC3C)C2=O)CC1 (stereo not given)	1	-1	23*	-11	2	1
SMILES	CHRM4 agonist	M5 antag	CHRM4 PAM	M4 antag	CHRM5 agonist	M5 PAM
CCCCCC(=O)Nc1cccc(C2=NOC3(C2)C[C@H](C(N)=O)N(C(=O)c2ccccc2)C3)c1 (stereo not given in full)	2	3	13	5	3	19*
Nc1ccc2c(c1)Cc1cc([N+](=O)[O-])ccc1-2	11	28*	-7	13	35*	-12
COc1ccc(OC)c(NC(=O)C(=O)N/N=C(\C)CC(=O)Nc2ccc(Cl)cn2)c1	-1	-1	2	-11	-2	4
OC(c1ccc(Cl)c(Cl)c1)c1ncc(-c2ccccc2Cl)[nH]1 (stereo not given)	3	7	-6	-6	1	-2
O=C(COC(=O)C1CC2CCCC(C1)C2=O)Nc1cccc(F)c1 (stereo not given)	6	2	12	-12	4	-1
CC(C)(C)OC(=O)Nc1ccccc1-n1nnnc1C(C(=O)c1ccc(F)cc1)N1CCN(c2ccccn2)CC1 (stereo not given)	4	21	-8	4	-1	-8
CC(O)[C@H]1CNC(=O)C(=O)N1CCc1cc(C(F)(F)F)cc(C(F)(F)F)c1 (stereo not given in full)	1	42*	3	-2	-5	-17
CCN(CC)c1ccc(/C=C(\C#N)C(=O)c2ccc(Br)cc2)cc1	58*	70*	-10	51*	108*	-18
NCCCC[C@H]1CN=C(N)N1CCC12CC3CC(CC(C3)C1)C2	3	14	-14	54*	-12	-9
COc1ccccc1Nc1nc(-c2ccc3c(c2)NC(=O)CO3)cs1	12	-2	0	-3	-1	2
CCN(C(=O)CSc1nncs1)c1c(N)n(Cc2ccccc2)c(=O)[nH]c1=O	1	-7	2	-17	-2	29*
Cc1nc(N2CCN(c3ccccc3O)CC2)c2c(-c3ccccc3)csc2n1	10	17	-11	16	-1	-9
CC(=O)[C@@]1(O)CCC2C3C=CC4=CC(=O)CC[C@]4(C)C3CC[C@@]21C (stereo not given in full)	2	2	7	4	1	1
Cc1nc2ccccc2cc1OCc1ccccc1	6	24	-10	6	2	-14
COc1ccc(NC(=O)C(c2cccc3ccccc23)n2c(=O)c(-c3ccco3)nc3ccccc32)cc1 (stereo not given)	0	-4	10	-2	2	5
COc1cc(C=O)ccc1OCC(=O)N1CCCC1	2	-18	5	-1	-1	20*
COc1cc(C(=O)NNC(=O)C2CC2)cc(OC)c1OC	0	-9	8	-7	1	6
O=C(NC(NNc1ccc([N+](=O)[O-])cc1)(C(F)(F)F)C(F)(F)F)c1ccc(F)cc1	13	29*	-9	9	9	-17
CCN(CC)C(=O)CSc1ccc(C(F)(F)F)cc1[N+](=O)[O-]	2	8	8	-7	-2	-4
